The results in this text go back to the RNAGym collection of RNA variant scans (doi:10.1126/science.aae0568).

This sample holds only a part of the variants without activity.

To fix the notation:
B1: tRNA (parent)
chain: GUUCCGUUGGCGUAAUGGUAACGCGUCUCCCUCCUAAGGAGAAGACUGCGGGUUCGAGUCCCGUACGGAACG

This data set covers variants of B1. In words: yeast fitness relative to wild type (ratio to wild type); higher = fitter; tRNA-Arg(CCU), competitive growth, 37 C, YPD. The procedure, abridged:
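Start and end populations of a pooled competition were compared by 100-nucleotide paired-end sequencing of gene amplicons. The Saccharomyces cerevisiae strains carried tRNA-Arg(CCU) gene variants at the native genomic locus, synthesised with a 3% per-site mutation rate at 69 sites, and competed in YPD at 37°C for 24 hours in six parallel replicates. Darwinian fitness relative to wild type was based on the change in genotype frequencies. Genotypes required ≥ 100 starting reads, and estimates < 0.5 were set to 0.5.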
For the variant GUUCCGUUGGCGUAAUGGUAACGCGUCUCACUCCUAAGGAGAAGACUGCGGGUUCGAGUCCGGUACGGAACG, the yeast fitness amounted to 0.662.

Turning to GUUCCGUUGGCGUAAUGGUAACGCGUCUCACUCCUACCGAGAAGACUGCGGGUUCGAGUCCCGUACGGAACG, the yeast fitness was not above 0.5. The value for GUUCCGUUGGCGUAAUGGUAACGCGUCUUCCUCCUAAGGAGAAGACUGCGGGUUCGAGUCCCGUACUGUACG was not above 0.5. The result for GUUCCGUUGGCGUAAUGGUAACGCGUCUUCCUCCUAAGGAGAAGACCGCGGGUUCGAGUCCCGUACGGAACG reads 0.923. The value for GUUCCGUUGGCGUAAUGGUAACGCGUCUUCCUCCUAAGGAGAAGACAGCGGGUUCGAGUCCCGUACGGAACG was 0.795. In the case of GUUCCGUUGGCGUAAUGGUAACGCGUCUCACUCCUAAGGAGAAGACUGAGGGUUCGAGUCCCGUAUGGAACG, the yeast fitness was not above 0.5. GUUCCGUUGGCGUAAUGGUAACGCGUCUCACUCCUAAGGAGAAGACUGCGGGUUCGAGUCCCGUACGGGACG: the yeast fitness was determined as 0.915. The result for GUUCCGUUGGCGUAAUGGUAACGCGUCUCACUCCUAAGGAGAAGACUGCGGGUUCGAGUCCCGUACGGCACG reads 1.03; that for GUUCCGUUGGCGUAAUGGUAACGCGUCUUCCUCCAAAGGAGAAGACUGCGGGUUCGAGUCGCGUACGGAACG, not above 0.5; that for GUUCCGUUGGCGUAAUGGUAACGCGUCUCACUCCUAAGGAGAAGACUGCGGGUUCGAGUCACGUACGGCACG, 0.609. On to GUUCCGUUGGCGUAAUGGUAACGCGUCUCAGUCCUAAGCAGAAGACUGCGGGUUCGAGUCCCGUACGGAACG, for which the yeast fitness amounted to 0.535. The value for GUUCCGUUGGCGUAAUGGUAACGCGUCUCACUCCUGAGGAGAAGACUGCGGGUUCGAGUCCCGUGCGGAACG was 0.648; that for GUUCCGUUGGCGUAAUGGUAACGCGUCUCACUCUUAAGGAGAAGACUGCGGGUUCGAGUCCCCUACGGAACG was 0.698.

For the variant GUUCCGUUGGCGUAAUGGUAACGCGUCUUCCUCCUAAGGAGAAGACUGCGGGUUCGAGUCCCGUACGUAACG, the yeast fitness is 0.803. The result for GUUCCGUUGGCGUAAUGGUAACGCGUCUUCCUCCUAAGGAGAAGACUGCGGGUUCGAGUCCCGUACGAAACG reads 0.937; that for GUUCCGUUGGCGUAAUGGUAACGCGUCUCACUCCUAAGGAGAAGACUGCGGGUUCGAGUCUCGUUCGGAACG, not above 0.5.

Take GUUCCGUUGGCGUAAUGGUAACGCGUCUCACUCCUAAGGCGAAGACUGCGGGUUCAAGUCCCGUACGGAACG: the yeast fitness is not above 0.5. The result for GUUCCGUUGGCGUAAUGGUAACGCGUCUUCCCCCUAAGGAGAAGACUGCGCGUUCGAGUCCCGUACGGAACG reads not above 0.5; that for GUUCCGUUGGCGUAAUGGUAACGCGUCUCACUCCUAAGGAGAAGACUGCGGGUUCGAGUCCCGUGCGGAACG, 1.02. The result for GUUCCGUUGGCGUAAUGGUAACGCGUCUCACUCCUAAGGAGAAGACUGCGGGUUCGAGUCCCGUCCGGAACG reads 0.814; that for GUUCCGUUGGCGUAAUGGUAACGCGUCUCACUCCUAAGGAGAAGACUGCGGGUUCGAGUCCCGUUCGGAACG, 0.802; that for GUUCCGUUGGCGUAAUGGUAACGCGUCUUCCUCCUAAGGAGAAGACCGCGGGUUCGAGUCCCGUACUGUACG, not above 0.5. The value for GUUCCGUUGGCGUAAUGGUAACGCGUCUCACUCCUAAGGAGAAGACUGCGGGUUCGAGUCCCGUACGGAACG was 0.998. Take GUUCCGUUGGCGUAAUGGUAACGCGUCUCACUCCUAGGGAGAAGACUGCGGGUUCGGGUCCCGUACGGAACG: the yeast fitness is not above 0.5.

Regarding GUUCCGUUGGCGUAAUGGUAACGCGUCUCACUCCUAAGGAGAAGACUGCGGGUUCGAGUCCGGUACGGAUCG, the yeast fitness amounted to 0.547. Take GUUCCGUUGGCGUAAUGGUAACGCGUCUUCCUCCUAAGGAGAAGACUGCGGGAUCGAGUCUCGUACGGAACG: the yeast fitness turned out to be 0.685. The result for GUUCCGUUGGCGUAAUGGUAACGCGUCUUCCUCCUAAGGAGAAGACUGCGGGUACGAGUCCCGUACGGAACG reads 0.627; that for GUUCCGUUGGCGUAAUGGUAACGCGUCUCACUCCUAAGGAGAAGGCUGCGGGAUCGAGUCCCGUACGGAACG, 1.1; that for GUUCCGUUGGCGUAAUGGUAACGCGUCUCACUCCUAAGGAGAAGACUGAGGGUUCGAGUUCCGUACGGAACG, not above 0.5. The result for GUUCCGUUGGCGUAAUGGUAACGCGUCUCACUCCUCAGGAGAAGAGUGCGGGUUCGAGUCCCGUACGGAACG reads 0.532. The result for GUUCCGUUGGCGUAAUGGUAACGCGUCUUCCUCCUAAGGAGAAGACUGCGGGUUCGAGUCCCGUACGACACG reads not above 0.5; that for GUUCCGUUGGCGUAAUGGUAACGCGUCUCACUCCUAAGGGGAAGACUGCGGGUUCGAGGCCCGUACGGACCG, not above 0.5; that for GUUCCGUUGGCGUAAUGGUAACGCGUCUUCCCCCUAAGGAGAAGACUGCGGGUUCGAGUCCCGUACGGAACG, 0.981. On to GUUCCGUUGGCGUAAUGGUAACGCGUCUCACUCCUUAGGAGAAGACUGCGGGUUCGAGUUCCGUACGGCACG, for which the yeast fitness is 0.6. The result for GUUCCGUUGGCGUAAUGGUAACGCGUCUCACUCCUAAGGAGAAGAUUGCGGAUUUGAGUCCCGUACGGAACG reads not above 0.5; that for GUUCCGUUGGCGUAAUGGUAACGCGUCUCAAUCCUAAGGAGAAGACUGCGGGUUCGAGUUCGGUACGGAACG, not above 0.5.

With GUUCCGUUGGCGUAAUGGUAACGCGUCUUCCUCCCAAGGAGAAGACUGCGGGUUCGAGUCCUGUACGGAUCG, the yeast fitness was not above 0.5. The result for GUUCCGUUGGCGUAAUGGUAACGCGUCUCACUCCUAAGGAGAAGACUGCGGGUUCGAGUCACGUCCGGAACG reads 0.578; that for GUUCCGUUGGCGUAAUGGUAACGCGUCUCACUCCUAAGGAGAAGACUGCGGGUUCGAGUCCCGUUCGGCACG, 0.692; that for GUUCCGUUGGCGUAAUGGUAACGCGUCUUCCUCCAAACGAGAAGUCUGCGGGUUCGAGCCCCGUACGGAACG, not above 0.5. The value for GUUCCGUUGGCGUAAUGGUAACGCGUCUCACUCCUAAGGAGAAGACUGCGGGUUCGAGUCCUAUACGGAACG was not above 0.5; that for GUUCCGUUGGCGUAAUGGUAACGCGUCUCACUCCUUAGGAGGAGACUGCGGGUUCGAGUUCCGUACGGCACG was not above 0.5. The value for GUUCCGUUGGCGUAAUGGUAACGCGUCUCACUCCUAAGGUGAAGACUGCGGGUUCGAUUCCCGUACGGAACG was not above 0.5. GUUCCGUUGGCGUAAUGGUAACGCGUCUCACUCCUACGGAGAAGACUGCGGGUUCGAGUCCCGUACGGAACG: the yeast fitness is 0.772. Regarding GUUCCGUUGGCGUAAUGGUAACGCGUCUCACUCCUAAGGAGAAGACUGCGGGUUCGUGUCCCGUACGGAACG, the yeast fitness was found to be 0.768.

On to GUUCCGUUGGCGUAAUGGUAACGCGUCUUCCUCCUAAGGAGAAGACUGCGGGCUGGAGUCCAGUACGGAACG, for which the yeast fitness was not above 0.5. Consider GUUCCGUUGGCGUAAUGGUAACGCGUCUCACUCCUAAGGAGAUGACUGCGGGUUCGAGUCCCGUAUGGAACG, for which the yeast fitness was 0.75. The result for GUUCCGUUGGCGUAAUGGUAACGCGUCUUCCUCCCAAGGAGUAGACUGCGGGUUCGAGUCUCGUAAGGAACG reads not above 0.5; that for GUUCCGUUGGCGUAAUGGUAACGCGUCUUCCGCCUAAGGAGAUCACUGCGGGCUCGAGUCCCGUACGGAACG, not above 0.5; that for GUUCCGUUGGCGUAAUGGUAACGCGUCUCACUCCUAAGGCGAAGAUUGCGGGUUCGAGUUCCGUAUGGAACG, not above 0.5. Consider GUUCCGUUGGCGUAAUGGUAACGCGUCUUCCUCCCAAGGAGAAGACUGCGGGUUCGAGUCCCGUACGGAACG, for which the yeast fitness was 0.95. The value for GUUCCGUUGGCGUAAUGGUAACGCGUCUCAUUCCUGAGGAGAAGACUGCGGGUUCGAGUCCCGUACGGAACG was 0.587; that for GUUCCGUUGGCGUAAUGGUAACGCGUCUCACUCCUGAGGAGAAGACUGCGGGUUCGAGUCCCGUACCGAACG was 0.537; that for GUUCCGUUGGCGUAAUGGUAACGCGUCUCACUCCUACGGAAAUCACUGCGGGUUCGAGUCCCGUACGGAGCG was not above 0.5.

As to GUUCCGUUGGCGUAAUGGUAACGCGUCUCACUCCUAUGGUGAAGACUGUGGGUUCGAGUCCCGUACGGAACG, the yeast fitness is not above 0.5. The result for GUUCCGUUGGCGUAAUGGUAACGCGUCUCACUCCUAAGGAGAAGAGUGCGGGUUCGAGUCCCGUACGGAACG reads 0.991. The result for GUUCCGUUGGCGUAAUGGUAACGCGUCUUCCUCCCAAGGAGAACACUGUGGGUUCGUGUCCCAUACGGAACG reads not above 0.5; that for GUUCCGUUGGCGUAAUGGUAACGCGUCUCAUUCCUAAGGAGAAGACUGCGGGUUCGAGUGCCGUACGGAACG, 0.565; that for GUUCCGUUGGCGUAAUGGUAACGCGUCUCACUCCUAAGGAGGAGACUGCGGGUACGCGUCCCGUACGGAACG, not above 0.5.

Regarding GUUCCGUUGGCGUAAUGGUAACGCGUCUCACUACUAAGGAGAAGACUGCGGGUUCGAGUCCCGUACGGAACG, the yeast fitness came to 0.652. GUUCCGUUGGCGUAAUGGUAACGCGUCUUCCCCCGAAGGAGAAGACUGCGGGUUCGAGUCCCGUACGGAUCG: the yeast fitness was not above 0.5. Take GUUCCGUUGGCGUAAUGGUAACGCGUCUCAUUCCUAAGGAGAAGCCUGCGGGUUCGAGUCCCGUACGGAACG: the yeast fitness came out at 0.663. In the case of GUUCCGUUGGCGUAAUGGUAACGCGUCUCACUCCUCAAGAGAAGACUGCGGGUUCGAGUCCCGUACGGAACG, the yeast fitness was not above 0.5.

With GUUCCGUUGGCGUAAUGGUAACGCGUCUUCCACCUAAGGAGAAGACUGCGGGUUCGAGUCCCGUACGGUACG, the yeast fitness came out at 0.6. The value for GUUCCGUUGGCGUAAUGGUAACGCGUCUUCCGCCUAAGGAGAUCACUGCGGGUUCGAGUCUCGUACGGAACG was 0.509. The result for GUUCCGUUGGCGUAAUGGUAACGCGUCUCACUCCUACGGAAAUCACUGCGGGUUCGAGUCCCGUACGGAACG reads not above 0.5; that for GUUCCGUUGGCGUAAUGGUAACGCGUCUCACUCCUAAGGAGAAGACUGCGGGUUUGAGUCCGGUACGGAACG, 0.508; that for GUUCCGUUGGCGUAAUGGUAACGCGUCUCACUCCUAAGGAGACGACUGCGGGUUCGAGUCCCGUACGGAACG, 0.884. The result for GUUCCGUUGGCGUAAUGGUAACGCGUCUUCCUCCUAAGGAGAAGACUGCGGGUUCGAGUCCCGUACAGAACG reads 0.771.

With GUUCCGUUGGCGUAAUGGUAACGCGUCUUCCUCCUAAGGAGAAGACUGCGGGUUCGAGUCCCGUACCGAACG, the yeast fitness is 0.848.

On to GUUCCGUUGGCGUAAUGGUAACGCGUCUCACUCGUAAGGAGAAGACUGCAGGUUCGAGUCCUGUAAGGAACG, for which the yeast fitness is not above 0.5. The value for GUUCCGUUGGCGUAAUGGUAACGCGUCUCACUCCUAAGGAGAAGACUGUGGGUUCGAGUCCCGUACUGAACG was 0.608; that for GUUCCGUUGGCGUAAUGGUAACGCGUCUCACUCGUAAGGAGAAGACUGCGGGUUCGAGUCCCGUACGGAACG was 0.682; that for GUUCCGUUGGCGUAAUGGUAACGCGUCUCACUCCUAUGGAGAACACUGCGGGAUCGAGUCCCGUACGGAACG was not above 0.5. As to GUUCCGUUGGCGUAAUGGUAACGCGUCUUCCUCCUAAGGAGAAGACAGCGGGUUCGAGUCCCGUACGGUACG, the yeast fitness worked out at 0.679.
